Measured values as given in ChEMBL document CHEMBL4732114, “Design and structural optimization of novel 2H-benzo[h]chromene derivatives that target AcrB and reverse bacterial multidrug resistance” (Eur J Med Chem, 2021).
In brackets after ≈: the same amount, converted by molar mass.

Legend:
[1] = target: T1, Multidrug efflux pump subunit AcrB (Escherichia coli (strain K12)) (UniProt P31224); assay: Inhibition of AcrB in multidrug-resistant Escherichia coli BW25113 assessed as potentiation of chloramphenicol-induced antibacterial activity by measuring chloramphenicol MIC at 8 ug/ml by checkerboard titration method (reference value: 8 ug/ml); details: dose 8.0 µg/ml
T1 sequence (whole entry): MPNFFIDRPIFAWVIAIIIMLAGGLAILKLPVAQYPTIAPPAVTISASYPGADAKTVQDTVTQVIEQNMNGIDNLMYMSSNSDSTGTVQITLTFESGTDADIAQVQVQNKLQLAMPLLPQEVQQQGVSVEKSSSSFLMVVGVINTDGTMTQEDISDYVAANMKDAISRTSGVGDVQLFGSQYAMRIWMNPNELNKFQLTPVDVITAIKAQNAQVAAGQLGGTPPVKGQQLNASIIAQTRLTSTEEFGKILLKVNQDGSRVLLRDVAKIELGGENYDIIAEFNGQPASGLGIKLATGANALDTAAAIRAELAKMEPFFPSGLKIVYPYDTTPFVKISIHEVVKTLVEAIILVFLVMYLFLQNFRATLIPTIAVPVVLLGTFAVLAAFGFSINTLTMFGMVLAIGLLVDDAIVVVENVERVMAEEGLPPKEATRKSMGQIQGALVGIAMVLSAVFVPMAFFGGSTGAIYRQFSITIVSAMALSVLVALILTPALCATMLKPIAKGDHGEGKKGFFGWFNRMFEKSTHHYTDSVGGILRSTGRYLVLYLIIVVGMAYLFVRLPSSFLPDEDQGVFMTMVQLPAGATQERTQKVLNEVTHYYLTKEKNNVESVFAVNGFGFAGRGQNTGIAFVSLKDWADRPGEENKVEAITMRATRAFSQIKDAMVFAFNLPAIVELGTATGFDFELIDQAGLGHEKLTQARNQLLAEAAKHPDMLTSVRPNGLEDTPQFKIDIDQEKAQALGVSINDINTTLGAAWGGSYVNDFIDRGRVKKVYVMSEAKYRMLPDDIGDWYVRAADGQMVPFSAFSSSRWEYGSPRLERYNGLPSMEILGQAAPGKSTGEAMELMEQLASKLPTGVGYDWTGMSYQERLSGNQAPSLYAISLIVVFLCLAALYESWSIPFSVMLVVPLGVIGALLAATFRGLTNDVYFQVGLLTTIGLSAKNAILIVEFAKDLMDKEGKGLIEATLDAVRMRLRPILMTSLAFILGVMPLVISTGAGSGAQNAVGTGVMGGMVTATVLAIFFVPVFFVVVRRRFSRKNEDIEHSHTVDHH

[2] = target: T1, Multidrug efflux pump subunit AcrB (Escherichia coli (strain K12)); assay: Inhibition of AcrB in multidrug-resistant Escherichia coli BW25113 assessed as potentiation of chloramphenicol-induced antibacterial activity by measuring chloramphenicol MIC at 16 ug/ml by checkerboard titration method (reference value: 8 ug/ml); details: dose 16.0 µg/ml
[3] = target: T1, Multidrug efflux pump subunit AcrB (Escherichia coli (strain K12)); assay: Inhibition of AcrB in multidrug-resistant Escherichia coli BW25113 assessed as potentiation of chloramphenicol-induced antibacterial activity by measuring chloramphenicol MIC at 32 ug/ml by checkerboard titration method (reference value: 8 ug/ml); details: dose 32.0 µg/ml
[4] = target: T1, Multidrug efflux pump subunit AcrB (Escherichia coli (strain K12)); assay: Inhibition of AcrB in multidrug-resistant Escherichia coli BW25113 assessed as potentiation of chloramphenicol-induced antibacterial activity by measuring chloramphenicol MIC at 64 ug/ml by checkerboard titration method (reference value: 8 ug/ml); details: dose 64.0 µg/ml
[5] = target: T1, Multidrug efflux pump subunit AcrB (Escherichia coli (strain K12)); assay: Inhibition of AcrB in multidrug-resistant Escherichia coli BW25113 assessed as potentiation of chloramphenicol-induced antibacterial activity by measuring chloramphenicol MIC at 128 ug/ml by checkerboard titration method (reference value: 8 ug/ml); details: dose 128.0 µg/ml
[6] = target: T1, Multidrug efflux pump subunit AcrB (Escherichia coli (strain K12)); assay: Inhibition of AcrB in multidrug-resistant Escherichia coli BW25113 assessed as potentiation of erythromycin-induced antibacterial activity by measuring erythromycin MIC at 128 ug/ml by checkerboard titration method (reference value: 64 ug/ml); details: dose 128.0 µg/ml
[7] = target: T1, Multidrug efflux pump subunit AcrB (Escherichia coli (strain K12)); assay: Inhibition of AcrB in multidrug-resistant Escherichia coli BW25113 assessed as potentiation of tetraphenylphosphonium-induced antibacterial activity by measuring tetraphenylphosphonium MIC at 8 ug/ml by checkerboard titration method (reference value: 1024 ug/ml); details: dose 8.0 µg/ml
[8] = target: T1, Multidrug efflux pump subunit AcrB (Escherichia coli (strain K12)); assay: Inhibition of AcrB in multidrug-resistant Escherichia coli BW25113 assessed as potentiation of tetraphenylphosphonium-induced antibacterial activity by measuring tetraphenylphosphonium MIC at 16 ug/ml by checkerboard titration method (reference value: 1024 ug/ml); details: dose 16.0 µg/ml
[9] = target: T1, Multidrug efflux pump subunit AcrB (Escherichia coli (strain K12)); assay: Inhibition of AcrB in multidrug-resistant Escherichia coli BW25113 assessed as potentiation of tetraphenylphosphonium-induced antibacterial activity by measuring tetraphenylphosphonium MIC at 32 ug/ml by checkerboard titration method (reference value: 1024 ug/ml); details: dose 32.0 µg/ml
[10] = target: T1, Multidrug efflux pump subunit AcrB (Escherichia coli (strain K12)); assay: Inhibition of AcrB in multidrug-resistant Escherichia coli BW25113 assessed as potentiation of tetraphenylphosphonium-induced antibacterial activity by measuring tetraphenylphosphonium MIC at 64 ug/ml by checkerboard titration method (reference value: 1024 ug/ml); details: dose 64.0 µg/ml
[11] = target: T1, Multidrug efflux pump subunit AcrB (Escherichia coli (strain K12)); assay: Inhibition of AcrB in multidrug-resistant Escherichia coli BW25113 assessed as potentiation of levofloxacin-induced antibacterial activity by measuring levofloxacin MIC at 32 ug/ml by checkerboard titration method (reference value: 0.06 ug/ml); details: dose 32.0 µg/ml
[12] = target: T1, Multidrug efflux pump subunit AcrB (Escherichia coli (strain K12)); assay: Inhibition of AcrB in multidrug-resistant Escherichia coli BW25113 assessed as potentiation of levofloxacin-induced antibacterial activity by measuring levofloxacin MIC at 64 ug/ml by checkerboard titration method (reference value: 0.06 ug/ml); details: dose 64.0 µg/ml
[13] = target: T1, Multidrug efflux pump subunit AcrB (Escherichia coli (strain K12)); assay: Inhibition of AcrB in multidrug-resistant Escherichia coli BW25113 assessed as potentiation of levofloxacin-induced antibacterial activity by measuring levofloxacin MIC at 128 ug/ml by checkerboard titration method (reference value: 0.06 ug/ml); details: dose 128.0 µg/ml
[14] = system: Cell membrane; assay: Induction of outer membrane permeabilization in wild type Escherichia coli BW25113 assessed as increase in nitrocefin hydrolysis at 128 ug/ml in presence of CCCP by spectroscopic analysis; details: dose 128 µg/ml
In short: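 Intact E. coli were treated with 10 μM CCCP to block nitrocefin efflux, then given compound, nothing, or polymyxin B as permeabilizer control. Nitrocefin was added, and hydrolysis by periplasmic β-lactamase was followed as the rise in absorbance at 490 nm. Duplicate experiments were run on different days.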

[15] = target: T1, Multidrug efflux pump subunit AcrB (Escherichia coli (strain K12)); details: Escherichia coli BW25113; dose 8.0 µg/ml
[16] = target: T1, Multidrug efflux pump subunit AcrB (Escherichia coli (strain K12)); details: Escherichia coli BW25113; dose 64.0 µg/ml
[17] = target: T1, Multidrug efflux pump subunit AcrB (Escherichia coli (strain K12)); details: Escherichia coli BW25113; dose 128.0 µg/ml

Structure (SMILES)	MIC [1]	MIC [2]	MIC [3]	MIC [4]	MIC [5]	MIC [6]	MIC [7]	MIC [8]	MIC [9]	MIC [10]	MIC [11]	MIC [12]	MIC [13]	Activity [14]	MIC [15]	MIC [16]	MIC [17]
COc1cccc(COc2cccc3c4c(c(-c5nnco5)cc23)CCC(C)(C)O4)c1	8 µg/mL	8 µg/mL	8 µg/mL	8 µg/mL	8 µg/mL	32 µg/mL	1020 µg/mL	1020 µg/mL	1020 µg/mL	512 µg/mL	0.06 µg/mL	0.06 µg/mL	0.06 µg/mL	Not Active	16 µg/mL (≈ 38.4 µM)	16 µg/mL (≈ 38.4 µM)	16 µg/mL (≈ 38.4 µM)
CC1(C)CCc2c(-c3nnco3)cc3c(OCc4ccccc4)cccc3c2O1	8 µg/mL	8 µg/mL	4 µg/mL	4 µg/mL	2 µg/mL	16 µg/mL	512 µg/mL	512 µg/mL	512 µg/mL	512 µg/mL	0.06 µg/mL	0.06 µg/mL	0.06 µg/mL	Not Active	16 µg/mL (≈ 41.4 µM)	16 µg/mL (≈ 41.4 µM)	16 µg/mL (≈ 41.4 µM)
CC1(C)CCc2c(-c3nnco3)cc3c(OCc4ccc(C#N)cc4)cccc3c2O1	8 µg/mL	4 µg/mL	4 µg/mL	4 µg/mL	2 µg/mL	32 µg/mL	1020 µg/mL	1020 µg/mL	1020 µg/mL	512 µg/mL	0.06 µg/mL	0.06 µg/mL	0.06 µg/mL	Not Active	16 µg/mL (≈ 38.9 µM)	16 µg/mL (≈ 38.9 µM)	16 µg/mL (≈ 38.9 µM)
CC1(C)CCc2c(C(=O)O)cc3c(OCc4ccccc4)cccc3c2O1	8 µg/mL	8 µg/mL	8 µg/mL	4 µg/mL	1 µg/mL	32 µg/mL	1020 µg/mL	1020 µg/mL	512 µg/mL	256 µg/mL	0.06 µg/mL	0.01 µg/mL	0.01 µg/mL	Not Active	16 µg/mL (≈ 44.1 µM)	16 µg/mL (≈ 44.1 µM)	16 µg/mL (≈ 44.1 µM)
COc1cccc(COc2cccc3c4c(c(C(=O)N5CCOCC5)cc23)CCC(C)(C)O4)c1	4 µg/mL	4 µg/mL	4 µg/mL	4 µg/mL	2 µg/mL	16 µg/mL	512 µg/mL	512 µg/mL	512 µg/mL	256 µg/mL	0.06 µg/mL	0.06 µg/mL	0.06 µg/mL	Not Active	16 µg/mL (≈ 34.7 µM)	16 µg/mL (≈ 34.7 µM)	16 µg/mL (≈ 34.7 µM)
CC1(C)CCc2c(C(=O)N3CCOCC3)cc3c(OCc4ccc(C(F)(F)F)cc4)cccc3c2O1	8 µg/mL	8 µg/mL	8 µg/mL	8 µg/mL	4 µg/mL	16 µg/mL	512 µg/mL	512 µg/mL	512 µg/mL	512 µg/mL	0.06 µg/mL	0.06 µg/mL	0.06 µg/mL	Not Active	16 µg/mL (≈ 32 µM)	16 µg/mL (≈ 32 µM)	16 µg/mL (≈ 32 µM)
CC(C)NCCOc1ccc2c(c1)OC(C)(C)CC2=O	8 µg/mL	8 µg/mL	8 µg/mL	8 µg/mL	8 µg/mL	64 µg/mL	1020 µg/mL	1020 µg/mL	1020 µg/mL	1020 µg/mL	0.03 µg/mL	0.03 µg/mL	0.03 µg/mL	Not Active	16 µg/mL (≈ 57.7 µM)	16 µg/mL (≈ 57.7 µM)	16 µg/mL (≈ 57.7 µM)
Cc1ccc(COc2cccc3c4c(c(-c5nnco5)cc23)CCC(C)(C)O4)cc1	8 µg/mL	8 µg/mL	8 µg/mL	8 µg/mL	2 µg/mL	8 µg/mL	512 µg/mL	512 µg/mL	512 µg/mL	512 µg/mL	0.03 µg/mL	0.03 µg/mL	0.01 µg/mL	Not Active	16 µg/mL (≈ 40 µM)	16 µg/mL (≈ 40 µM)	16 µg/mL (≈ 40 µM)
